Test results: ChEMBL document CHEMBL1148956, “New sesquiterpenes from Pluchea arabica” (J Nat Prod, 2004)
≈ marks a conversion by molar mass, not a printed value. Calls of active or inactive are those of the source. The calls are words filed in the database; no cut-off is given here.

Tests used:
[1] = tested on: Radical scavenging activity; test: Antioxidant activity assessed as DPPH free radical scavenging activity relative to control; assay type: functional
[2] = Toxicity against brine shrimp larvae; assay type: organism-based; conditions: artemia, in vivo
[3] = tested on: Staphylococcus aureus; test: Antimicrobial activity against Staphylococcus aureus ATCC 29213 by agar-dilution-streak method; assay type: functional
Procedure, shortened: (§1)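 Screened with the agar-dilution-streak method. MIC was set by broth dilution following NCCLS. Compounds were dissolved in DMSO and diluted to graded concentrations in tryptone soy broth.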

[4] = tested on: Escherichia coli; test: Antimicrobial activity against Escherichia coli ATCC 9637 up to 500 ug/ml by agar-dilution-streak method; assay type: functional, organism-based
[5] = tested on: Pseudomonas aeruginosa; test: Antimicrobial activity against Pseudomonas aeruginosa ATCC 27853 up to 500 ug/ml by agar-dilution-streak method; assay type: functional, organism-based; procedure, shortened: as §1
[6] = tested on: Candida albicans; test: Antimicrobial activity against Candida albicans ATCC 10231 up to 500 ug/ml by agar-dilution-streak method; assay type: functional, organism-based; procedure, shortened: as §1
[7] = tested on: Klebsiella pneumoniae; test: Antimicrobial activity against Klebsiella pneumoniae ATCC 10031 up to 500 ug/ml by agar-dilution-streak method; assay type: functional, organism-based; procedure, shortened: as §1
[8] = tested on: Salmonella enterica; test: Antimicrobial activity against Salmonella choleraesuis ATCC 14028 up to 500 ug/ml by agar-dilution-streak method; assay type: functional, organism-based
Procedure, shortened: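 Salmonella choleraesuis ATCC 14028 was tested by the agar-dilution-streak method, alongside S. aureus ATCC 29213, P. aeruginosa ATCC 27853, C. albicans ATCC 10231 and K. pneumoniae ATCC 10031. Test compounds were dissolved in DMSO.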

Structure (SMILES) | Activity [1] [%] | LC50 [2] [µg/mL] | MIC [3] [µg/mL] | Activity [4] | Activity [5] | Activity [6] | Activity [7] | Activity [8]
C=C1C(CC2C[C@H](O)C=C2C)C(C)(C)C[C@H]1O (stereo partly specified) [GODOTOL A] | < 10 | 290 (≈ 1230 µM) | 250 (≈ 1060 µM) | inactive | inactive | inactive | inactive | inactive
C=C1C[C@@H](O)C=C(C)C2C1CC[C@@H](O)C2(C)C (stereo partly specified) [GODOTOL B] | < 10 | 540 (≈ 2280 µM) | 500 (≈ 2120 µM) | inactive | inactive | inactive | inactive | inactive
